Experimental data reported in ChEMBL document CHEMBL3853327 (J Med Chem, 2016).

Experiments:
[1] = Selectivity index, ratio of CC50 for human mock-infected MT4 cells to EC50 for HIV1 3B harboring reverse transcriptase Y181C mutant infected in human MT4 cells; format: toxicity, cell-based; settings: MT4 cells (mock-infected for CC50, HIV-1 infected for EC50)
How it was run: (§1)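 Selectivity index is CC50/EC50. CC50 is the concentration that reduces OD540 of mock-infected MT-4 cells by 50% in the 5-day MTT assay. EC50 is the 50% protection from virus-induced cytopathicity, measured in parallel on infected wells.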

[2] = system: Human immunodeficiency virus 1; test: Antiviral activity against HIV1 3B harboring reverse transcriptase K103N mutant infected in human MT4 cells assessed as protection against virus induced cytotoxicity after 5 days by MTT assay; format: functional, cell-based; settings: Human immunodeficiency virus 1, 3B, MT4, 120 h
How it was run: (§2)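 MTT cytopathicity assay in MT-4 cells (6 × 10^5 cells/mL). Compounds serially diluted 5-fold in triplicate wells, run in parallel on infected and mock-infected cells. Virus added at 100−300 CCID50 per well. Viability read spectrophotometrically at 540 and 690 nm after 5 days, using the median OD of three wells. EC50 is the concentration giving 50% protection from viral cytopathogenicity.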

[3] = system: Human immunodeficiency virus 1; test: Antiviral activity against HIV1 3B harboring reverse transcriptase Y188L mutant infected in human MT4 cells assessed as protection against virus induced cytotoxicity after 5 days by MTT assay; format: functional, cell-based; settings: Human immunodeficiency virus 1, 3B, MT4, 120 h; how it was run: as §2
[4] = system: Human immunodeficiency virus 1; test: Antiviral activity against HIV1 3B harboring reverse transcriptase F227L/V106A double mutant infected in human MT4 cells assessed as protection against virus induced cytotoxicity after 5 days by MTT assay; format: functional, cell-based; settings: Human immunodeficiency virus 1, 3B, MT4, 120 h; how it was run: as §2
[5] = system: Human immunodeficiency virus 1; test: Antiviral activity against wild type HIV1 3B harboring reverse transcriptase infected in human MT4 cells assessed as protection against virus induced cytotoxicity after 5 days by MTT assay; format: functional, cell-based; settings: Human immunodeficiency virus 1, 3B, MT4, 120 h
How it was run: (§3)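 MTT cytopathicity assay in MT-4 cells (6 × 10^5 cells/mL). Compounds serially diluted 5-fold in triplicate wells, run in parallel on infected and mock-infected cells. Virus added at 100−300 CCID50 per well. Viability read spectrophotometrically at 540 and 690 nm after 5 days, using the median OD of three wells.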

[6] = Selectivity index, ratio of CC50 for human mock-infected MT4 cells to EC50 for wild type HIV1 3B harboring reverse transcriptase infected in human MT4 cells; format: toxicity, cell-based; settings: MT4 cells (mock-infected for CC50, HIV-1 infected for EC50); how it was run: as §1
[7] = Selectivity index, ratio of CC50 for human mock-infected MT4 cells to EC50 for HIV1 3B harboring reverse transcriptase Y188L mutant infected in human MT4 cells; format: toxicity, cell-based; settings: MT4 cells (mock-infected for CC50, HIV-1 infected for EC50); how it was run: as §1
[8] = target: Human immunodeficiency virus type 1 reverse transcriptase (Human immunodeficiency virus 1, UniProt Q72547, K103N/Y181C); test: Inhibition of recombinant HIV1 reverse transcriptase K103N/Y181C double mutant using DIG-dUTP/biotin-dUTP/dTTP assessed as suppression of biotin-dUTP incorporation after 1 hr by ELISA
[9] = Selectivity index, ratio of CC50 for human mock-infected MT4 cells to EC50 for HIV1 3B harboring reverse transcriptase L100I mutant infected in human MT4 cells; format: toxicity, cell-based; settings: MT4 cells (mock-infected for CC50, HIV-1 infected for EC50); how it was run: as §1
[10] = system: Human immunodeficiency virus 1; test: Antiviral activity against HIV1 3B harboring reverse transcriptase E138K mutant infected in human MT4 cells assessed as protection against virus induced cytotoxicity after 5 days by MTT assay; format: functional, cell-based; settings: Human immunodeficiency virus 1, 3B, MT4, 120 h; how it was run: as §2
[11] = Selectivity index, ratio of CC50 for human mock-infected MT4 cells to EC50 for HIV1 RES056 harboring reverse transcriptase K103N/Y181C double mutant infected in human MT4 cells; format: toxicity, cell-based; settings: MT4 cells (mock-infected for CC50, HIV-1 infected for EC50); how it was run: as §1
[12] = Selectivity index, ratio of CC50 for human mock-infected MT4 cells to EC50 for HIV1 3B harboring reverse transcriptase K103N mutant infected in human MT4 cells; format: toxicity, cell-based; settings: MT4 cells (mock-infected for CC50, HIV-1 infected for EC50); how it was run: as §1
[13] = Antiviral activity against HIV2 ROD harboring reverse transcriptase infected in human MT4 cells assessed as protection against virus induced cytotoxicity after 5 days by MTT assay; format: functional, cell-based, Human immunodeficiency virus type 2 (ISOLATE ROD); settings: Human immunodeficiency virus 2, MT4, 120 h; how it was run: as §2
[14] = Selectivity index, ratio of CC50 for human mock-infected MT4 cells to EC50 for HIV1 3B harboring reverse transcriptase E138K mutant infected in human MT4 cells; format: toxicity, cell-based; settings: MT4 cells (mock-infected for CC50, HIV-1 infected for EC50); how it was run: as §1
[15] = system: Human immunodeficiency virus 1; test: Antiviral activity against HIV1 3B harboring reverse transcriptase L100I mutant infected in human MT4 cells assessed as protection against virus induced cytotoxicity after 5 days by MTT assay; format: functional, cell-based; settings: Human immunodeficiency virus 1, 3B, MT4, 120 h; how it was run: as §2
[16] = system: Human immunodeficiency virus 1; test: Antiviral activity against HIV1 3B harboring reverse transcriptase Y181C mutant infected in human MT4 cells assessed as protection against virus induced cytotoxicity after 5 days by MTT assay; format: functional, cell-based; settings: Human immunodeficiency virus 1, 3B, MT4, 120 h; how it was run: as §3
[17] = Cytotoxicity against human mock-infected MT4 cells assessed as reduction in cell viability after 5 days by MTT assay; format: toxicity, cell-based
How it was run: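 Mock-infected MT-4 cells (6 × 10^5 cells/mL at seeding) with serial 5-fold compound dilutions in triplicate wells. Viability read by MTT after 5 days, absorbance at 540 and 690 nm, median OD of three wells. CC50 is the concentration reducing OD540 of mock-infected cells by 50%.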

[18] = Inhibition of recombinant wild type HIV1 reverse transcriptase using DIG-dUTP/biotin-dUTP/dTTP assessed as suppression of biotin-dUTP incorporation after 1 hr by ELISA; design: species or system Human immunodeficiency virus 1
How it was run: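 Recombinant WT HIV-1 RT in a Roche colorimetric kit: template plus DIG-dUTP, biotin-dUTP and dTTP, ±inhibitor, 1 h at 37 °C. Product captured on streptavidin plate 1 h at 37 °C, anti-DIG-POD 1 h at 37 °C, ABTS developed at 25 °C, read at OD405. IC50 is the concentration inhibiting biotin-dUTP incorporation by 50%.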

[19] = Selectivity index, ratio of CC50 for human mock-infected MT4 cells to EC50 for HIV1 3B harboring reverse transcriptase F227L/V106A double mutant infected in human MT4 cells; format: toxicity, cell-based; settings: MT4 cells (mock-infected for CC50, HIV-1 infected for EC50); how it was run: as §1
[20] = system: Human immunodeficiency virus 1; test: Fold resistance, ratio of IC50 for recombinant HIV1 reverse transcriptase K103N/Y181C double mutant to IC50 for wild type HIV1 reverse transcriptase
How it was run: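 Ratio of mutant to WT IC50. Recombinant WT and K103N/Y181C RT were assayed with a kit: template plus DIG-dUTP, biotin-dUTP and dTTP, with or without inhibitor, 1 h at 37 °C. Product was captured on streptavidin, detected with anti-DIG-POD and ABTS, and read at 405 nm. IC50 is the concentration inhibiting biotin-dUTP incorporation by 50%.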

SMILES	selectivity ratio [1]	EC50 [2] [nM]	EC50 [3] [nM]	EC50 [4] [nM]	EC50 [5] [nM]	selectivity ratio [6]	selectivity ratio [7]	IC50 [8] [nM]	selectivity ratio [9]	EC50 [10] [nM]	selectivity ratio [11]	selectivity ratio [12]	EC50 [13] [nM]	selectivity ratio [14]	EC50 [15] [nM]	EC50 [16] [nM]	CC50 at 120 h [17] [nM]	IC50 [18] [nM]	selectivity ratio [19]	Ratio IC50 [20]
Cc1cc(C)c(Oc2nc(NC3CCN(Cc4ccc(S(C)(=O)=O)cc4)CC3)nc3ccsc23)c(C)c1	118	6.2	32.2	23.9	5.7	595	106	2500	143	18.2	12	548	> 3420	187	23.9	28.9	3420	650	81	3.84
Cc1cc(C#N)cc(C)c1Oc1nc(NC2CCN(Cc3ccc(F)cc3)CC2)nc2ccsc12	3740	8.7	44.8	712	7.5	18700	3140	2570	1550	34.4	131	16200	≥ 141000	4100	90.9	37.8	141000	810	198	3.17
Cc1cc(C#N)cc(C)c1Oc1nc(NC2CCN(Cc3ccncc3)CC2)nc2ccsc12	483	9.9	55.3	130	10.3	2000	373	3740	253	42.2	32	2090	> 20600	489	81.6	42.7	20600	1300	159	2.87
Cc1cc(C)c(Oc2nc(NC3CCN(Cc4ccc(F)cc4)CC3)nc3ccsc23)c(C)c1	66	91.8	715	5310	25.7	465	17	6570	10	166	2	130	> 11900	72	1210	182	11900	1230	2	5.34
COC(=O)c1ccc(CN2CCC(Nc3nc(Oc4c(C)cc(C)cc4C)c4sccc4n3)CC2)cc1	154	94.6	243	1850	15.4	1610	102	12300	38	39.5	5	263	> 24900	629	650	161	24900	1240	13	9.92
Cc1cc(C#N)cc(C)c1Oc1nc(NC2CCN(Cc3ccc(S(C)(=O)=O)cc3)CC2)nc2ccsc12	622	12	41	44	22.1	1000	543	2830	306	39	50	1800	> 22300	566	73	36	22300	1510	507	1.87
Cc1cc(C)c(Oc2nc(NC3CCN(Cc4cccc(F)c4)CC3)nc3ccsc23)c(C)c1	98	149	599	3120	39.1	628	41	40400	16	172	3	165	> 24600	143	1530	252	24600	790	8	51.2
